Results on one compound are retold here after ChEMBL document CHEMBL1240328, “Selective compounds define Hsp90 as a major inhibitor of apoptosis in small-cell lung cancer” (Nat Chem Biol, 2007).

The target of test [1] is Heat shock protein HSP 90-beta (Homo sapiens) (UniProt P08238). As to the kind of experiment: Inhibition of HSP90-mediated antiapoptotic activity in human NCI-H69 cells assessed as mitochondrial membrane depolarization at 5 uM after 72 hrs by JC-1 staining-based flow cytometry. The test is classed as cell-based. Summed up: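 Mitochondrial membrane potential was measured by JC-1 staining and flow cytometry. Depolarization was scored as a shift to cells emitting only green fluorescence. The mitochondrial uncoupler CCCP served as positive control.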
On the technique in general: In flow cytometry, cells or beads pass a laser one at a time.

The target is the same in test [2]. The test is described as follows: Inhibition of HSP90-mediated antiapoptotic activity in human NCI-H526 cells assessed as induction of Akt degradation at 10 uM after 24 hrs by Western blot analysis. The test is classed as cell-based. (In western blotting, separated proteins are transferred to a membrane and probed.)
Test [3] shares this target. The test is described as follows: Effect on HSP90-mediated survivin expression in human NCI-H526 cells at 25 uM after 24 hrs by Western blot analysis. In kind it is cell-based. Summed up:
(§1)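 NCI-H526 cells were exposed for 24 h to drug or DMSO vehicle. Lysates were made in 50 mM Tris pH 7.4, 150 mM NaCl, 1% NP-40 and quantified by BCA. Western blot used 20–100 µg protein per lane, with β-actin as loading control.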

Test [4] has the same target. As to the kind of experiment: Inhibition of HSP90-mediated antiapoptotic activity in human NCI-H526 cells assessed as induction of caspase-9 cleavage at 10 uM after 24 hrs by Western blot analysis. The test is classed as cell-based. Summed up:
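NCI-H526 cells at 60–70% confluence were exposed to drug or DMSO for 24 h. Lysed in 50 mM Tris pH 7.4, 150 mM NaCl, 1% NP-40, with protein measured by BCA. 20–100 µg run on SDS-PAGE and blotted to nitrocellulose. Probed with cleaved-protein antibodies and peroxidase secondary at 1:5,000, with β-actin as loading control.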

Test [5] has the same target. As to the kind of experiment: Inhibition of HSP90-mediated antiapoptotic activity in human SKBR3 cells assessed as induction of caspase-9 cleavage at 50 uM after 24 hrs by Western blot analysis. In kind it is cell-based. To be noted: SK-BR-3. Put shortly:
(§2)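 SKBr3 cells at 60–70% confluence were exposed to drug or DMSO vehicle. Lysis was in 50 mM Tris pH 7.4, 150 mM NaCl, 1% NP-40, with protein measured by BCA. Lysates of 20–100 µg were run on SDS-PAGE, blotted to nitrocellulose, probed with primary antibodies and detected with a peroxidase-conjugated secondary (1:5,000). Loading was checked with β-actin or PI(3)K p85.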

Test [6] shares this target. As to the kind of experiment: Inhibition of HSP90-mediated antiapoptotic activity in human SKBR3 cells assessed as induction of cell growth arrest at 20 uM after 24 hrs by propidium iodide staining-based flow cytometry. The settings on record: SK-BR-3.
The test system of another test is NCI-H526. As to the kind of experiment: Inhibition of HSP70-mediated antiapoptotic activity in human NCI-H526 cells assessed as release of Apaf-1 from chaperon complex after 24 hrs by Western blot analysis. In kind it is cell-based. Summed up: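 NCI-H526 cells were treated for 24 h. PARP and caspase-3 cleavage were read by western blot of lysates in Tris/NaCl/NP-40 buffer. Apaf-1 complexes were immunoprecipitated with Apaf-1 antibody, using control IgG, then blotted.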

In test [7] the target is Heat shock protein HSP 90-beta (Homo sapiens) (UniProt P08238). The test is described as follows: Inhibition of HSP90-mediated antiapoptotic activity in human SKBR3 cells assessed as induction of PARP cleavage at 50 uM after 24 hrs by Western blot analysis. In kind it is cell-based. To be noted: SK-BR-3. Summed up: as §2
Test [8] shares this target. The test is described as follows: Inhibition of HSP90-mediated antiapoptotic activity in human NCI-H526 cells assessed as subG1 accumulation at 25 uM after 72 hrs by propidium iodide staining-based flow cytometry. The test is classed as cell-based. Put shortly: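 SCLC cells treated for 72 h with graded doses. Mitochondrial membrane potential read by flow cytometry after JC-1 staining, with green-only emission indicating depolarization. Sub-G1 DNA content read after propidium iodide staining. CCCP used as positive control. n = 3 repeat experiments.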

The subject of the next test is SK-BR-3. The test is described as follows: Inhibition of HSP70-mediated antiapoptotic activity in human SKBR3 cells assessed as increase in caspase-3 activity after 24 hrs by Western blot analysis. In kind it is cell-based.
The target in test [9] is Heat shock protein HSP 90-beta (Homo sapiens) (UniProt P08238). As to the kind of experiment: Effect on HSP90-mediated Bcl-2 expression in human NCI-H526 cells at 25 uM after 24 hrs by Western blot analysis. In kind it is cell-based. Summed up: as §1
Test [10] shares this target. As to the kind of experiment: Inhibition of HSP90-mediated antiapoptotic activity in human SKBR3 cells assessed as induction of caspase-3 cleavage at 50 uM after 24 hrs by Western blot analysis. In kind it is cell-based. The settings on record: SK-BR-3. Put shortly:
as §2

For test [11] the target is unchanged. The test is described as follows: Inhibition of HSP90-mediated antiapoptotic activity in human NCI-H526 cells assessed as increased association between caspase-9 and Apaf-1 at 20 uM after 1 hr by Western blot analysis.

Active and inactive are the calls of the source. The calls are words filed in the database; no cut-off is given here.

Sequence of Heat shock protein HSP 90-beta (Homo sapiens) (P08238 whole entry): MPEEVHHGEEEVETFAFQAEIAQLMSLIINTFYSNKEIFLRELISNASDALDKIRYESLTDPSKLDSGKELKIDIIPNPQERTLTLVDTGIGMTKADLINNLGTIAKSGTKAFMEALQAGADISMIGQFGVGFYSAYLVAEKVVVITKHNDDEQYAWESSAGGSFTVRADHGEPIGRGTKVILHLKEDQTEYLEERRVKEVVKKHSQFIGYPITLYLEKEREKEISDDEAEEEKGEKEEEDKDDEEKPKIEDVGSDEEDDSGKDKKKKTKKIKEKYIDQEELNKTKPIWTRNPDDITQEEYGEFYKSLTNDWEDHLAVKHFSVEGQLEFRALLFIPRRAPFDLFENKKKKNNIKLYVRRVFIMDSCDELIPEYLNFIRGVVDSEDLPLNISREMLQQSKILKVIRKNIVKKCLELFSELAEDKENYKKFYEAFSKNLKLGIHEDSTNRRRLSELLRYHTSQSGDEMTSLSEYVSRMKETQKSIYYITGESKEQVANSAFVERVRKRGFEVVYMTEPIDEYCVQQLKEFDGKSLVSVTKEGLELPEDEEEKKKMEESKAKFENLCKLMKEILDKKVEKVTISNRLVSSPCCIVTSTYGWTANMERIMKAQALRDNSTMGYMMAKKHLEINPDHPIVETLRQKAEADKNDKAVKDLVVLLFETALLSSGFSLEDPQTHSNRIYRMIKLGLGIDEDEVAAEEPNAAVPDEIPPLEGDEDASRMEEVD

With `O=CN1CC/C(=C/c2ccc3c(c2)OCO3)C1=O`, the result in [1], in test [2], in [3], in test [4], in [5] and in test [6] was inactive. Besides, the outcome in [7], in test [8], in test [9], in test [10] and in test [11] was inactive. Besides, the inhibition result in the test with NCI-H526 is “inactive”. Besides, the inhibition entry in the test with SK-BR-3 is “Active”.
